Measurements as given in ChEMBL document CHEMBL1155364, “Inhibitors of HIV-1 attachment. Part 4: A study of the effect of piperazine substitution patterns on antiviral potency in the context of indole-based derivatives” (Bioorg Med Chem Lett, 2009).

Experiments:
[1] = (§1) Permeability across monolayer of human Caco-2 cell; format: ADME, cell-based; conditions: read-out: permeability
[2] = Metabolic stability in rat liver microsomes after 10 mins; format: ADME, Microsome; conditions: read-out: Stability
[3] = Metabolic stability in human liver microsomes after 10 mins; format: ADME, Microsome; conditions: read-out: Stability
[4] = Cytotoxicity against human HeLa67 cell after 3 days by XTT assay; format: cell-based; conditions: HeLa67 cells
Procedure, shortened: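 HeLa67 cells exposed to test compounds in parallel with the antiviral assay; XTT read-out 3 days after compound addition, giving CC50.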

[5] = tested on: Human immunodeficiency virus 1; experiment: Antiviral activity against HIV1 infected HeLa67 after 3 days by luciferase reporter assay; format: functional, organism-based; conditions: Human immunodeficiency virus 1, HeLa67, 72 h
Caco-2 = experiment: as §1; format: ADME, cell-based

Row | SMILES | Papp [1] | remaining at 10 min [2] | remaining at 10 min [3] | CC50 at 72 h [4] | EC50 [5] | permeability (Caco-2)
1 | CCCC1CN(C(=O)c2ccccc2)CCN1C(=O)C(=O)c1c[nH]c2cccc(F)c12 (stereo not drawn) | 17.2 ×10⁻⁶ cm/s | 11% | 52% | – | – | –
2 | CC(C)C1CN(C(=O)c2ccccc2)CCN1C(=O)C(=O)c1c[nH]c2cccc(F)c12 (stereo not drawn) | 16.5 ×10⁻⁶ cm/s | 31% | 59% | – | – | –
3 | C[C@H]1CN(C(=O)c2ccccc2)CCN1C(=O)C(=O)c1c[nH]c2cccc(F)c12 | 8.8 ×10⁻⁶ cm/s | 32% | 85% | – | – | –
4 | C[C@@H]1CN(C(=O)c2ccccc2)[C@@H](C)CN1C(=O)C(=O)c1c[nH]c2cccc(F)c12 | 5 ×10⁻⁶ cm/s | 0% | 43% | – | – | –
5 | CC(C)CC1CN(C(=O)c2ccccc2)CCN1C(=O)C(=O)c1c[nH]c2cccc(F)c12 (stereo not drawn) | 17.1 ×10⁻⁶ cm/s | 7% | 38% | – | – | –
6 | O=C(NCCNC(=O)c1ccccc1)C(=O)c1c[nH]c2cccc(F)c12 | – | – | – | > 300 µM | > 50 µM | –
7 | CC1CN(C(=O)c2ccccc2)CCN1C(=O)C(=O)c1c[nH]c2cccc(F)c12 (stereo not drawn) | 7.2 ×10⁻⁶ cm/s | 12% | 82% | – | – | –
8 | CCC1CN(C(=O)c2ccccc2)CCN1C(=O)C(=O)c1c[nH]c2cccc(F)c12 (stereo not drawn) | 15 ×10⁻⁶ cm/s | 8% | 55% | – | – | –
9 | COc1cccc2[nH]cc(C(=O)C(=O)N3CCN(C(=O)c4ccccc4)C[C@@H]3C)c12 | – | 75% | 98% | – | – | Not Active
10 | CC(C)(C)C1CN(C(=O)C(=O)c2c[nH]c3cccc(F)c23)CCN1C(=O)c1ccccc1 (stereo not drawn) | 19 ×10⁻⁶ cm/s | 44% | 58% | – | – | –
11 | CN(CCCN(C)C(=O)c1ccccc1)C(=O)C(=O)c1c[nH]c2cccc(F)c12 | – | – | – | > 300 µM | > 50 µM | –
12 | O=C(NCCCNC(=O)c1ccccc1)C(=O)c1c[nH]c2cccc(F)c12 | – | – | – | > 300 µM | > 50 µM | –
13 | CC(C)C1CN(C(=O)C(=O)c2c[nH]c3cccc(F)c23)CCN1C(=O)c1ccccc1 (stereo not drawn) | 16.1 ×10⁻⁶ cm/s | 39% | 63% | – | – | –
14 | O=C(NC1CCCC(NC(=O)c2ccccc2)C1)C(=O)c1c[nH]c2cccc(F)c12 (stereo not drawn) | – | – | – | > 300 µM | > 50 µM | –
15 | CCCCCC1CN(C(=O)C(=O)c2c[nH]c3cccc(F)c23)CCN1C(=O)c1ccccc1 (stereo not drawn) | 6.9 ×10⁻⁶ cm/s | 3% | 45% | – | – | –
16 | COc1cccc2[nH]cc(C(=O)C(=O)N3CCN(C(=O)c4ccccc4)CC3)c12 | 4.3 ×10⁻⁶ cm/s | 88% | 100% | – | – | –
17 | C[C@@H]1CN(C(=O)c2ccccc2)C[C@H](C)N1C(=O)C(=O)c1c[nH]c2cccc(F)c12 | < 1.5 ×10⁻⁶ cm/s | 2% | 55% | – | – | –

Row | SMILES | Papp [1] | remaining at 10 min [2] | remaining at 10 min [3] | CC50 at 72 h [4] | EC50 [5] | permeability (Caco-2)
18 | COc1cccc2[nH]cc(C(=O)C(=O)N3CCN(C(=O)c4ccccc4)C[C@H]3C)c12 | 4.6 ×10⁻⁶ cm/s | 56% | 84% | – | – | –
19 | O=C(C(=O)N1CCN(C(=O)c2ccccc2)CC1)c1c[nH]c2cccc(F)c12 | 4.7 ×10⁻⁶ cm/s | 51% | 98% | – | – | –
20 | C[C@@H]1CN(C(=O)C(=O)c2c[nH]c3cccc(F)c23)C[C@H](C)N1C(=O)c1ccccc1 | 7.3 ×10⁻⁶ cm/s | 16% | 69% | – | – | –
21 | CC1CN(C(=O)C(=O)c2c[nH]c3cccc(F)c23)CCN1C(=O)c1ccccc1 (stereo not drawn) | 3.6 ×10⁻⁶ cm/s | 32% | 100% | – | – | –
22 | CC(C)(C)C1CN(C(=O)c2ccccc2)CCN1C(=O)C(=O)c1c[nH]c2cccc(F)c12 (stereo not drawn) | 17 ×10⁻⁶ cm/s | 49% | 68% | – | – | –
23 | O=C(C(=O)N1CCCN(C(=O)c2ccccc2)CC1)c1c[nH]c2cccc(F)c12 | – | – | – | > 300 µM | > 50 µM | –
24 | CCCC1CN(C(=O)C(=O)c2c[nH]c3cccc(F)c23)CCN1C(=O)c1ccccc1 (stereo not drawn) | 15.4 ×10⁻⁶ cm/s | 25% | 50% | – | – | –
25 | CC(C)CC1CN(C(=O)C(=O)c2c[nH]c3cccc(F)c23)CCN1C(=O)c1ccccc1 (stereo not drawn) | 19 ×10⁻⁶ cm/s | 13% | 35% | – | – | –
26 | CCCCCC1CN(C(=O)c2ccccc2)CCN1C(=O)C(=O)c1c[nH]c2cccc(F)c12 (stereo not drawn) | 15.4 ×10⁻⁶ cm/s | 0% | 29% | – | – | –
27 | CCC1CN(C(=O)C(=O)c2c[nH]c3cccc(F)c23)CCN1C(=O)c1ccccc1 (stereo not drawn) | 17.1 ×10⁻⁶ cm/s | 25% | 63% | – | – | –
28 | O=C(N[C@H]1CCCC[C@H]1NC(=O)c1ccccc1)C(=O)c1c[nH]c2cccc(F)c12 (relative stereo) | – | – | – | 65 µM | 30.5 µM | –
29 | C[C@@H]1CN(C(=O)c2ccccc2)[C@H](C)CN1C(=O)C(=O)c1c[nH]c2cccc(F)c12 (relative stereo) | 9.6 ×10⁻⁶ cm/s | 59% | 76% | – | – | –
30 | COc1cccc2[nH]cc(C(=O)C(=O)N3CCN(C(=O)c4ccccc4)CC3C)c12 (stereo not drawn) | – | 72% | 84% | – | – | Not Active
31 | CN(CCN(C)C(=O)c1ccccc1)C(=O)C(=O)c1c[nH]c2cccc(F)c12 | – | – | – | > 300 µM | > 50 µM | –
32 | C[C@@H]1CN(C(=O)c2ccccc2)CCN1C(=O)C(=O)c1c[nH]c2cccc(F)c12 | 5.4 ×10⁻⁶ cm/s | 2% | 74% | – | – | –
33 | O=C(N[C@H]1CCCC[C@@H]1NC(=O)c1ccccc1)C(=O)c1c[nH]c2cccc(F)c12 (relative stereo) | – | – | – | > 300 µM | > 50 µM | –
34 | O=C(C(=O)N1CC2CC1CN2C(=O)c1ccccc1)c1c[nH]c2cccc(F)c12 (stereo not drawn) | – | – | – | > 300 µM | > 50 µM | –
